Experimental data as given in ChEMBL document CHEMBL1132435 (J Med Chem, 1999).
Where a SMILES comes first, the peptide text is derived from it. [ ]: non-standard residue; d: D form. The star is where a group is joined. X1 = COc1ccc(C[C@@H](CN[C@@H](CCCNC(=N)N)C(=O)O)N*)cc1; Hyp = O=C(O)[C@@H]1C[C@@H](O)CN1; 2Thi = N[C@@H](Cc1cccs1)C(=O)O

Columns and labels:
B1 bradykinin receptor = biological target: T1, B1 bradykinin receptor (Homo sapiens, UniProt P46663); experiment: Binding affinity against human cloned Bradykinin receptor B1 expressed in HEK 293 cells using [3H]des-Arg10-[Leu9]-kallidin as radioligand
T1 sequence (P46663 whole entry): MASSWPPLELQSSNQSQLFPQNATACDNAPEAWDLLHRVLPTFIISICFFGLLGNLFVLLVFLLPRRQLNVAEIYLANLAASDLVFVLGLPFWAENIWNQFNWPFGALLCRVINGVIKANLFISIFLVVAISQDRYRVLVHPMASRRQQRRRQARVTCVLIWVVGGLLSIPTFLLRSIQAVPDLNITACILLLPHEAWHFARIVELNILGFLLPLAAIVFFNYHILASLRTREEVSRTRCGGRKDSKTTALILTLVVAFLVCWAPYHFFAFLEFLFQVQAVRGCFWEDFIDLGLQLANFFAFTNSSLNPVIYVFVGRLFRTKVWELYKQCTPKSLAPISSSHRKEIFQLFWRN

B2 bradykinin receptor [1] = biological target: T2, B2 bradykinin receptor (Homo sapiens, UniProt P30411); experiment: Binding affinity against human cloned Bradykinin receptor B2 expressed in CHO cells using [3H]-bradykinin as radioligand; type: cell-based
T2 sequence (P30411 whole entry): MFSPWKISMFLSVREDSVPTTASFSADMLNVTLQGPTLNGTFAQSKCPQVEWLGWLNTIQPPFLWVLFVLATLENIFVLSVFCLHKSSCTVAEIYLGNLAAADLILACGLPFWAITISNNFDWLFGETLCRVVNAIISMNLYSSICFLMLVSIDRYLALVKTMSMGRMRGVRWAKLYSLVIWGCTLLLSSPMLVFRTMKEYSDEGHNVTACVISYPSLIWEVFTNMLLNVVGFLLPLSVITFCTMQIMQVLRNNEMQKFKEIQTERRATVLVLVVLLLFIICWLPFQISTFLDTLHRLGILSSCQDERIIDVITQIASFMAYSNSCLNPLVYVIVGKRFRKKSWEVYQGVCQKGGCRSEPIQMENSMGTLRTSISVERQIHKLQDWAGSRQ
Summary of the method: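 Membranes of stably transfected CHO cells (human or rat B2 receptor), prepared in 20 mM TES pH 6.8 with 1 mM 1,10-phenanthroline, 140 µg/mL bacitracin and 0.1% BSA, spun at 40 000g. Filtration on PEI-soaked GF/B filters.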

B2 bradykinin receptor [2] = biological target: T3, B2 bradykinin receptor (Rattus norvegicus, UniProt P25023); experiment: Binding affinity against rat bradykinin B2 receptors expressed in CHO cells using [3H]bradykinin as radioligand; type: cell-based
T3 sequence (P25023 whole entry): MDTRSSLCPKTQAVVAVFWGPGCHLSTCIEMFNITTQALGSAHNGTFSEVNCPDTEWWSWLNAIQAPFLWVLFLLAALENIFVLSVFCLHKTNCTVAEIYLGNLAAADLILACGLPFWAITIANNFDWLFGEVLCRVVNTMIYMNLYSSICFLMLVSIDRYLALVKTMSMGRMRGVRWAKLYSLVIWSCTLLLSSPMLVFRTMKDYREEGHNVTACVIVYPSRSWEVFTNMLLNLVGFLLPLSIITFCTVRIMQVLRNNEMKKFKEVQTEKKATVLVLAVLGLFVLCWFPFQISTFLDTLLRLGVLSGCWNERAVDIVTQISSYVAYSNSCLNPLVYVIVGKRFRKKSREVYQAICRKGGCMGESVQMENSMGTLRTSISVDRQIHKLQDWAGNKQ
Summary of the method: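 Membranes of stably transfected CHO cells (human or rat B2 receptor), prepared in 20 mM TES pH 6.8 with 1 mM 1,10-phenanthroline, 140 µg/mL bacitracin and 0.1% BSA, spun at 40 000g. […] Filtration on PEI-soaked GF/B filters. Ki, means ± SEM (n = 3 or 4).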

Rattus norvegicus [3] = species: Rattus norvegicus; experiment: (§1) Agonistic activity on rat uterus(RUT) in presence of inhibitors; type: functional
Summary of the method: (§2)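 Uterus from female Sprague–Dawley rats (250-300 g) pretreated with diethylstilbestrol 0.1 mg/kg s.c. 18 h before CO2 kill. Tissue placed in Jalon solution (mM: NaCl 154, KCl 5.6, NaHCO3 1.7, MgCl2 1.4, glucose 5.5, CaCl2 0.3). One cumulative concentration-response curve per segment, run with or without protease inhibitors. Maximum per segment taken with angiotensin II (3 μM). Means ± SEM, n = 5; pD2.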

Rattus norvegicus [4] = species: Rattus norvegicus; experiment: Agonistic activity on rat uterus(RUT) in absence of inhibitors; type: functional
Summary of the method: as §2

Homo sapiens [5] = species: Homo sapiens; experiment: (§3) Agonistic activity on human umbilical vein(HUV) in presence of inhibitors; type: functional
Summary of the method: (§4)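 Human umbilical vein segments; cumulative concentration-response to agonist measured as contraction, run with or without protease inhibitors. Maximal contraction of each segment obtained after washout with U46619 (1 μM).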

Homo sapiens [6] = species: Homo sapiens; experiment: Agonistic activity on human umbilical vein(HUV) in absence of inhibitors; type: functional
Summary of the method: as §4

Rattus norvegicus [7] = species: Rattus norvegicus; experiment: as §1; type: functional, organism-based; conditions: read-out: pA2 (converted)
Summary of the method: as §2

Homo sapiens [8] = species: Homo sapiens; experiment: as §3; type: functional, organism-based; conditions: read-out: pA2 (converted)
Summary of the method: as §4

B2 bradykinin receptor [9] = biological target: T3, B2 bradykinin receptor; experiment: Binding affinity against rat Bradykinin receptor B2 expressed in CHO cells using [3H]-bradykinin as radioligand; type: cell-based
Summary of the method: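 Competition binding on membranes from stably transfected CHO cells. Cells were scraped into 20 mM TES pH 6.8 with 1 mM 1,10-phenanthroline, 140 µg/mL bacitracine and 0.1% BSA, and membranes were pelleted at 40 000g for 15 min. […] Bound label was collected by filtration on PEI-presoaked GF/B filters and counted by scintillation. n = 3 or 4.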

Row | Molecule | Ki (B1 bradykinin receptor) [nM] | Ki (B2 bradykinin receptor [1]) [nM] | pD2 (Homo sapiens [5]) | pD2 (Homo sapiens [6]) | further results
1 | N=C(N)NCCC[C@@H](N)C(=O)N[C@@H](CCCNC(=N)N)C(=O)N1CCC[C@H]1C(=O)N1CC(O)C[C@H]1C(=O)NCC(=O)N[C@@H](Cc1cccs1)C(=O)N[C@@H](CO)C(=O)N[C@H]1CSc2ccccc2N(CC(=O)N[C@@H](CCCNC(=N)N)C(=O)O)C1=O (stereo partly specified) | > 10000 | 162 | – | – | –
2 | NC(N)=NCCC[C@@H](N)C(=O)N[C@@H](CCCN=C(N)N)C(=O)N1CCC[C@H]1C(=O)N1CC(O)C[C@H]1C(=O)NCC(=O)N[C@@H](Cc1cccs1)C(=O)N[C@@H](CO)C(=O)N[C@@H]1CSc2ccccc2N(CC(=O)N[C@@H](CCCN=C(N)N)C(=O)O)C1=O (stereo partly specified) | > 10000 | 0.7 | 6.8 | 6.7 | Ki (B2 bradykinin receptor [2]): 6 nM; pD2 (Rattus norvegicus [3]): 7.5; pD2 (Rattus norvegicus [4]): 7.2
3 | N=C(N)NCCC[C@H](NC(=O)CN1C(=O)[C@H](NC(=O)[C@H](CO)NC(=O)[C@H](Cc2ccccc2)NC(=O)CNC(=O)[C@@H]2CCCN2C(=O)[C@@H]2CCCN2C(=O)[C@@H](N)CCCNC(=N)N)CSc2ccccc21)C(=O)O | > 10000 | – | – | – | –
4 | NC(N)=NCCC[C@@H](N)C(=O)N[C@@H](CCCN=C(N)N)C(=O)N1CCC[C@H]1C(=O)N1C[C@H](O)C[C@H]1C(=O)NCC(=O)N[C@@H](Cc1cccs1)C(=O)N[C@@H](CO)C(=O)N1Cc2ccccc2C[C@@H]1C(=O)N1[C@H](C(=O)N[C@@H](CCCN=C(N)N)C(=O)O)C[C@@H]2CCCC[C@@H]21 [ICATIBANT] | – | – | – | – | Kb (Rattus norvegicus [7]): 1.15 nM; Ki (B2 bradykinin receptor [2]): 0.077 nM; Kb (Homo sapiens [8]): 6.61 nM
5 | COc1ccc(C[C@@H](CN[C@@H](CCCNC(=N)N)C(=O)O)NC(=O)[C@@H]2CCCN2C(=O)[C@H](CO)NC(=O)[C@H](Cc2cccs2)NC(=O)CNC(=O)[C@@H]2C[C@@H](O)CN2C(=O)[C@@H]2CCCN2C(=O)[C@@H](N)CCCNC(=N)N)cc1 [LABRADIMIL] (H-RP[Hyp]G[2Thi]SP-X1) | – | 19 | 7.1 | 6.9 | –
6 | H-RPPGFSPFR-OH [BRADYKININ] [listing 1 of 2 here] | – | – | 7.9 | 7.4 | pD2 (Rattus norvegicus [3]): 8.3; pD2 (Rattus norvegicus [4]): 7.33
7 | H-RPPGFSPFR-OH [BRADYKININ] [listing 2 of 2 here] | – | – | – | – | Ki (B2 bradykinin receptor [9]): 0.46 nM
